According to ChEMBL document CHEMBL1134769, “Potent and selective nonpeptide inhibitors of caspases 3 and 7” (J Med Chem, 2001):
The source made the active and inactive calls. The calls are words filed in the database; no cut-off is given here.

Columns and labels:
Caspase-1 = molecular target: T1, Caspase-1 (Homo sapiens, UniProt P29466); experiment: Inhibitory activity against caspase-1; conditions: read-out: Ki app
T1 sequence (P29466 whole entry): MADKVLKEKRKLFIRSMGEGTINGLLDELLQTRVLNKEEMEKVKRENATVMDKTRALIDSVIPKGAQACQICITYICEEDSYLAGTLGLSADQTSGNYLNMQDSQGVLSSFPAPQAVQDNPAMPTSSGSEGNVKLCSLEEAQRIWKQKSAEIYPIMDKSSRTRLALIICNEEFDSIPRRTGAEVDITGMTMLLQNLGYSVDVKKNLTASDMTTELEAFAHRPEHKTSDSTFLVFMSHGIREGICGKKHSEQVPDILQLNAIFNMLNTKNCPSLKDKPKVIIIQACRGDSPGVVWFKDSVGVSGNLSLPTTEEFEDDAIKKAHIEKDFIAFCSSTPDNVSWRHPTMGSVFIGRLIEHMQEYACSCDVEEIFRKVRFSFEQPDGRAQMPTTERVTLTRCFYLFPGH
How it was run: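 Recombinant full-length human caspase 1, ~10 units/assay, in 25 mM K+HEPES pH 7.5 with 10% sucrose, 0.1% CHAPS and 5 mM β-mercaptoethanol. Substrate 10 μM Ac-YVAD-AMC. AMC read at 360/460 nm, 30 °C, with 5% final DMSO. Single-dose screen (typically 5–50 μM), followed by IC50 curves for active compounds.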

Caspase-7 = molecular target: T2, Caspase-7 (Homo sapiens, UniProt P55210); experiment: Inhibitory activity against Caspase-7; conditions: read-out: Ki app
T2 sequence (P55210 whole entry): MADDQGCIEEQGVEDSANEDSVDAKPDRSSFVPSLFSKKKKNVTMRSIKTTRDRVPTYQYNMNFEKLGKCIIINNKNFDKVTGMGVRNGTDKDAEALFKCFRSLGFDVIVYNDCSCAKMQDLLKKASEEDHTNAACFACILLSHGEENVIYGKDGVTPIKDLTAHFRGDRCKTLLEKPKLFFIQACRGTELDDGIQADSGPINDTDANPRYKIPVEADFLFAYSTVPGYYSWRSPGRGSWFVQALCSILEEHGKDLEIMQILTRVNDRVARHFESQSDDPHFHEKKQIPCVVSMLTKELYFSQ
How it was run: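 Recombinant full-length human caspase 3 or 7, ~10 units/assay (1 unit = 1 pmol AMC/min). Substrate 10 μM Ac-DEVD-AMC. AMC fluorescence at 360/460 nm, 30 °C, with 5% final DMSO. Single-dose screen (typically 5–50 μM), then IC50 curves; repeated IC50s had CVs typically <30%.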

Caspase-8 = Caspase-8 (Homo sapiens, UniProt Q14790); experiment: Inhibitory activity against Caspase-8; conditions: read-out: Ki app
Sequence of Caspase-8 (Q14790 217-374 limits assumed): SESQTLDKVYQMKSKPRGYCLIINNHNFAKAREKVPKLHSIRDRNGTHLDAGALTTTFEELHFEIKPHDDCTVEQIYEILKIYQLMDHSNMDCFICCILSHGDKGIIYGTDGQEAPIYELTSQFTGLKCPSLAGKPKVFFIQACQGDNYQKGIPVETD
Sequence of Caspase-8 (Q14790 385-479 limits assumed): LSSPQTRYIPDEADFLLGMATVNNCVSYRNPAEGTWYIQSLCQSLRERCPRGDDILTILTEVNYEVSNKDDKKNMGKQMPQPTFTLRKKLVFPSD
How it was run: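 Recombinant full-length human caspase 8, ~10 units/assay, in Na+MOPS pH 7.5 with 10% glycerol, 0.25 mM EDTA and 5 mM β-mercaptoethanol. Substrate 10 μM Ac-IETD-AMC. Fluorescence at 360/460 nm, 30 °C, 5% final DMSO. Compounds screened at a single dose (typically 5–50 μM), then full IC50 curves for actives.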

Jurkat (Homo sapiens) = experiment: In vitro inhibition of Jurkat cell apoptosis at 50 uM of compound
C20/A4 [1] = experiment: In vitro inhibition of Chondrocyte cell line C20/A4 apoptosis at 10 uM of compound; Not active; assay type: functional, cell-based; conditions: Homo sapiens
How it was run: (§1)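 Immortalized human chondrocyte line C20/A4 seeded at 20 000 cells/well overnight, then exposed 24 h to 4 μg/mL camptothecin with or without compound. Floating and adherent cells combined and lysed 30 min at 4 °C, then clarified at 14000g. Mono- and oligonucleosome DNA fragments measured by cell death ELISA; result expressed as % inhibition of apoptosis.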

C20/A4 [2] = experiment: In vitro inhibition of Chondrocyte cell line C20/A4 apoptosis at 25 uM of compound; Not active; assay type: functional, cell-based; conditions: Homo sapiens; how it was run: as §1
C20/A4 [3] = experiment: In vitro inhibition of Chondrocyte cell line C20/A4 apoptosis at 10 uM of compound; assay type: functional, Homo sapiens; how it was run: as §1

SMILES | Ki (Caspase-1) [µM] | Ki (Caspase-7) [µM] | Ki (Caspase-8) [µM] | Inhibition (Jurkat (Homo sapiens)) [%] | NA (C20/A4 [1]) | NA (C20/A4 [2]) | Inhibition (C20/A4 [3]) [%]
O=C1Nc2ccc(S(=O)(=O)N3CCC[C@H]3COc3ccccc3)cc2C1=O | 17 | 0.047 | 49 | 82 |  |  | 
CN(CC1CCCN1S(=O)(=O)c1ccc2c(c1)C(=O)C(=O)N2)c1ccccc1 (stereo not drawn) | > 50 | 10 | > 50 |  | inactive | inactive | 
O=C1C(=O)N(Cc2ccccc2)c2ccc(S(=O)(=O)N3CCC[C@H]3COc3ccccc3)cc21 | > 5 | 0.006 | > 5 | 47 |  |  | 48
COC[C@@H]1CCCN1S(=O)(=O)c1ccc2c(c1)C(=O)C(=O)N2 | > 25 | 0.17 | > 25 | 54 |  |  | 44
O=C1Nc2ccc(S(=O)(=O)N3CCC[C@H]3CNc3ccccc3)cc2C1=O | 21 | 0.047 | 80 | 61 |  |  | 
